Sampled rows, rich in hits. Any-hit rate of the full collection: about 3.8%.
hERG protect – hERG rescue from dofetilide block, primary screen, cell-based, CHO-hERG, FluxOR thallium flux, dofetilide IC70; Voltage-gated inwardly rectifying potassium channel KCNH2 (Homo sapiens), Q12809; activation (rescue from dofetilide block), less the hit threshold, % at 10 µM; dofetilide IC70 present; 310,000 compounds, 0.51% hits;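 active = activation above the mean of controls blocked by dofetilide plus 5 SD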;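 note: thallium influx through hERG after potassium depolarization seen as dye fluorescence rise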
KCNQ1 block – inhibitors of human KCNQ1 channel, primary screen, cell-based, thallium flux, high-throughput | AID 2642, 2010 | B-score at 10 µM | 310,000 compounds, 1.3% hits | CHO-K1 KCNQ1, FluxOR thallium flux fluorescence; stronger effect = higher value;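 active = compounds whose thallium flux B-score, printed positive for inhibition, exceeds three library SD while starting fluorescence stays within three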;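 note: channel opened by potassium depolarization with thallium stimulus after 20 min compound exposure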
KCNQ1 act – potentiators or activators of KCNQ1 channel, primary screen, cell-based, thallium flux, high-throughput; Potassium voltage-gated channel subfamily KQT member 1 (Homo sapiens), P51787; CHO-K1 KCNQ1, thallium flux FluxOR fluorescence; stronger effect = higher value; B-score at 10 µM; 310,000 compounds, 0.35% hits; AID 2648, 2010;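 active = fluorescence ratio B-score, a plate-corrected score, at least three library SD, with initial intensity B-score within 5 SD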
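Medium – assay buffer, equal DMSO in all wells · Material – CHO-K1 cell line with stable KCNQ1 potassium channel expression · Signal – kinetic FluxOR thallium fluorescence, 10-s 1-Hz baseline, 110-s post-stimulus read · Compound – single concentration per compound, DMSO matched to controls · Schedule – 37 °C overnight plating, 90-min dark dye load, 20-min compound pretreatment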
KCNK3 inh – human KCNK3 channel inhibitors, primary screen, CHO cells, FluxOR thallium flux, B-score; B-score at 10 µM; AID 602410, 2012; FluxOR fluorescence; stronger effect = lower value; 340,000 compounds, 0.84% hits;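 active = B-score under library mean minus 4 SD, starting fluorescence ratio at most library mean plus 5 SD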;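 note: more negative B-score means stronger inhibition of thallium flux through KCNK3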
Kir21 inh – inhibitors of mouse Kir2.1 inward-rectifier potassium channel; HEK293-Kir2.1, FluxOR thallium flux fluorescence; stronger effect = lower value; B-score at 10 µM; 310,000 compounds, 0.85% hits; AID 1672, 2009;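 active = fluorescence ratio B-score at or below minus 3 SD of library scores, with starting-brightness B-score within 2 SD, cut at about -4.2 in these data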;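 note: channel flux triggered by added potassium and thallium sulfate stimulus; B-score of peak minus minimum fluorescence over baseline after thallium stimulus; more negative B-score means stronger Kir2.1 block with less thallium influx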
Target sequence (P35561 whole entry, looked up): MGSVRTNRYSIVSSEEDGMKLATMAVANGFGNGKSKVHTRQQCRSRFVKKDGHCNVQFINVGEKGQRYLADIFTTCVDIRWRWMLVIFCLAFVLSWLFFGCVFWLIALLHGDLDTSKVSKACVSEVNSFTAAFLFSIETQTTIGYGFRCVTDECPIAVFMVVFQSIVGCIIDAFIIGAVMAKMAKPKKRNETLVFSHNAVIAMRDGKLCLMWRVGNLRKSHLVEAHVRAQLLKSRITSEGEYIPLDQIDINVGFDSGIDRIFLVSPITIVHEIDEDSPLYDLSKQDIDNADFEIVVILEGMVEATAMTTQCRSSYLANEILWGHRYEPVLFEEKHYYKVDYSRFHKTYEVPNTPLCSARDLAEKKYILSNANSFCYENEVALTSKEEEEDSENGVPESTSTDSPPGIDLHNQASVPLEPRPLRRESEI
KCNK9 block – KCNK9 potassium channel inhibitors, primary screen, HEK293 cells, thallium flux; FluxOR thallium flux fluorescence; stronger effect = lower value; B-score at 10 µM; 310,000 compounds, 1.2% hits; AID 488922, 2010;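 active = ratio B-score over 3 SD below the library mean, with starting fluorescence within 5 SD of its mean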;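 note: negative B-score means less thallium flux so channel inhibition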
KCNK9 inh conf – KCNK9 potassium channel inhibitors, confirmation, HEK293 cells, thallium flux, duplicate. shares compounds with KCNK9 block. FluxOR thallium flux fluorescence. inhibition, % at 10 µM. 4,900 compounds, 43% hits. AID 492992, 2010;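 active = thallium signal inhibited by more than 5 SD of the compound-free buffer control wells, on both duplicate plates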;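 note: 0% = assay buffer control wells without compound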
Kir2-1 spec – mouse Kir2.1 channel inhibition, confirmation, selectivity assay for KCNK9 modulator project, cell-based, HEK293, thallium flux; shares compounds with KCNK9 block; Kir2.1 cells, FluxOR thallium flux fluorescence; inhibition, % at 10 µM; 4,900 compounds, 4% hits; AID 492993, 2010;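 active = thallium signal drop more than 5 SD beyond the mean of the no-compound control wells, seen in both duplicate plates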;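 note: signal is fluorescence rise after thallium addition divided by baseline fluorescence; plate controls were assay buffer only for no effect and full block by chlorpromazine control for full effect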
HEK293 Tl ctr – thallium flux in non-induced HEK293 cells, confirmation, counter-screen for KCNK9 inhibitor project, cell-based, second counter screen, non-induced KCNK9-HEK293; FluxOR thallium flux; shares compounds with KCNK9 block; 4,900 compounds, 40% hits; inhibition, % at 10 µM;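 active = thallium signal drop beyond 5 SD of the untreated control mean, on both duplicate plates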;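 note: plate controls were buffer only IC0 wells for no effect and SID17386958 at its maximal inhibitory level for full effect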
* = called active by the depositor.

Results for CCn1c(SCCOc2ccc(Cl)cc2)nnc1-c1cccs1 ?
hERG protect: -11.2; KCNQ1 block: inactive; KCNQ1 act: inactive; KCNK3 inh: inactive; Kir21 inh: -5.79*; KCNK9 block: inactive; KCNK9 inh conf: inactive; Kir2-1 spec: inactive; HEK293 Tl ctr: inactive

How did Cc1ccc(Cl)c(OCCCN(C)Cc2ccccc2)c1 do in these assays?
hERG protect: -15.3; KCNQ1 block: inactive; KCNQ1 act: inactive; KCNK3 inh: inactive; Kir21 inh: -2.2; KCNK9 block: inactive; KCNK9 inh conf: inactive; Kir2-1 spec: inactive; HEK293 Tl ctr: inactive

Results for COC(=O)c1sccc1N/C=C(\C#N)S(=O)(=O)C(C)(C)C ?
hERG protect: -2.8; KCNQ1 block: inactive; KCNQ1 act: inactive; KCNK3 inh: inactive; Kir21 inh: 1.17; KCNK9 block: inactive

What do the screens show for `N#CC1(NC(=O)COc2ccccc2[N+](=O)[O-])CCCCC1`?
hERG protect: -7.3; KCNQ1 block: inactive; KCNQ1 act: inactive; KCNK3 inh: inactive; Kir21 inh: 1.12; KCNK9 block: inactive

How did CCOC(=O)n1c(=O)n(Cc2ccc(Cl)cc2Cl)c2ccccc21 do in these assays?
hERG protect: -7.9; KCNQ1 block: inactive; KCNQ1 act: inactive; KCNK3 inh: inactive; Kir21 inh: 0.52; KCNK9 block: -17.2*; KCNK9 inh conf: 76.0%*; Kir2-1 spec: inactive; HEK293 Tl ctr: inactive

What do the screens show for `COc1c(C)cc(C(=O)C2CCCN(C(=O)c3ccc4[nH]ccc4c3)C2)cc1C` (configuration not stated)?
hERG protect: -22.1; KCNQ1 block: inactive; KCNQ1 act: inactive; KCNK3 inh: inactive; Kir21 inh: 0.69; KCNK9 block: inactive; KCNK9 inh conf: inactive; Kir2-1 spec: inactive; HEK293 Tl ctr: inactive

Results for CCOC(=O)c1cc(CC)sc1NC(=O)CN1CCN(C(=O)C2CCCO2)CC1 (configuration not stated) ?
hERG protect: -9.9; KCNQ1 block: inactive; KCNQ1 act: inactive; KCNK3 inh: inactive; Kir21 inh: -1.13; KCNK9 block: inactive

How did O=C(Nc1cccc(-c2cn3ccsc3n2)c1)c1ccccc1 do in these assays?
hERG protect: -7.5; KCNQ1 block: inactive; KCNQ1 act: inactive; KCNK3 inh: inactive; Kir21 inh: 0.5; KCNK9 block: -9.75*; KCNK9 inh conf: 33.0%*; Kir2-1 spec: inactive; HEK293 Tl ctr: inactive

Results for S=C(NCCc1ccccc1)N/N=C/c1ccccc1Cl ?
hERG protect: -3.5; KCNQ1 block: inactive; KCNQ1 act: inactive; KCNK3 inh: inactive; Kir21 inh: -1.45; KCNK9 block: inactive; KCNK9 inh conf: inactive; Kir2-1 spec: inactive; HEK293 Tl ctr: inactive

Results for COc1cc(NC(=O)COc2ccc(-n3ccnc3)cc2)cc(OC)c1 ?
hERG protect: -10.5; KCNQ1 block: inactive; KCNQ1 act: inactive; KCNK3 inh: inactive; Kir21 inh: -2.93; KCNK9 block: inactive

Results for CC(C)(C)c1ccc(C(=O)NCCc2ccccc2)cc1 ?
hERG protect: -0.7; KCNQ1 block: inactive; KCNQ1 act: inactive; KCNK3 inh: inactive; Kir21 inh: 0.01; KCNK9 block: inactive

How did COc1ccc(OC)c(-c2csc(N(Cc3ccco3)C(=O)c3cccs3)n2)c1 do in these assays?
hERG protect: -14.2; KCNQ1 block: 7*; KCNQ1 act: inactive; KCNK3 inh: inactive; Kir21 inh: 2.32; KCNK9 block: -12.5*; KCNK9 inh conf: 49.0%*; Kir2-1 spec: inactive; HEK293 Tl ctr: 43.0%*

What do the screens show for `N#CC1=C(S)N(c2ccccc2)C(c2ccc(-c3ccc(Cl)c(Cl)c3)o2)NC1=O` (configuration not stated)?
hERG protect: -16.3; KCNQ1 block: inactive; KCNQ1 act: inactive; KCNK3 inh: inactive; Kir21 inh: -6.21*; KCNK9 block: inactive; KCNK9 inh conf: inactive; Kir2-1 spec: inactive; HEK293 Tl ctr: inactive

Results for CCc1ccc(CSc2nccn2-c2ccccc2)cc1 ?
hERG protect: -10.6; KCNQ1 block: inactive; KCNQ1 act: inactive; KCNK3 inh: inactive; Kir21 inh: -4.89*; KCNK9 block: inactive; KCNK9 inh conf: inactive; Kir2-1 spec: inactive; HEK293 Tl ctr: inactive

Results for CC(=O)OC1CC(C)(C)N(OC(=O)CCCN2C(=O)c3ccccc3C2=O)C(C)(C)C1 ?
hERG protect: -5.9; KCNQ1 block: inactive; KCNQ1 act: inactive; KCNK3 inh: inactive; Kir21 inh: 1.77; KCNK9 block: inactive; KCNK9 inh conf: inactive; Kir2-1 spec: inactive; HEK293 Tl ctr: inactive

How did Cc1cccc(CN2CCCC(C(=O)N3CCc4ccccc4C3)C2)c1 (configuration not stated) do in these assays?
hERG protect: -12.9; KCNQ1 block: inactive; KCNQ1 act: inactive; KCNK3 inh: inactive; Kir21 inh: -2.1; KCNK9 block: inactive; KCNK9 inh conf: inactive; Kir2-1 spec: inactive; HEK293 Tl ctr: inactive

How did O=C(Cn1cccc1C(=O)c1ccccc1)NCCCN1CCOCC1 do in these assays?
hERG protect: -1.3; KCNQ1 block: inactive; KCNQ1 act: inactive; KCNK3 inh: inactive; Kir21 inh: 0.56; KCNK9 block: inactive

What do the screens show for `NC(=O)C1CCN(C(=O)CSc2nc3ccccc3[nH]2)CC1`?
hERG protect: -6.8; KCNQ1 block: inactive; KCNQ1 act: inactive; KCNK3 inh: inactive; Kir21 inh: 0.61; KCNK9 block: inactive

How did NC(=O)CC(NC(=O)c1ccccc1)c1ccc(NC2CCCCCCC2)c([N+](=O)[O-])c1 (configuration not stated) do in these assays?
hERG protect: -3.2; KCNQ1 block: inactive; KCNQ1 act: inactive; KCNK3 inh: inactive; Kir21 inh: -0.25; KCNK9 block: inactive
